Experimental data taken from ChEMBL document CHEMBL4513216, “Probing the Open Global Health Chemical Diversity Library for Multistage-Active Starting Points for Next-Generation Antimalarials” (ACS Infect Dis, 2020).

Assay: Toxicity liver stage against HepG2, at 10uM
Type: cell-based
Design: test concentration 10 uM, cell line HepG2-A16-CD81EGFP
Conditions: human, HepG2-A16-CD81EGFP cells; read-out: INHIBITION
Procedure, shortened: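 Uninfected HepG2-A16-CD81EGFP cells, 3 × 10^3 per well, 1536-well, plated on prespotted compound at 10 μM final, parasite-free screening media added to match infected plates; puromycin 10 μM positive, DMSO 0.5% negative; run in parallel with 48 h PbLuc assay at 37 °C, 5% CO2; viability by CellTiter-Glo luminescence, normalized to controls.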

| SMILES | cytotoxicity at 10 µM |
| --- | --- |
| CNC(=O)Nc1cc(-c2ccccc2C)nn1CCO | 7% |
| O[C@H]1CC[C@@H](Cc2cc(-c3ccc(F)cc3)on2)O[C@@H]1CNCC1CC1 | -6.4% |
| O=S(=O)(NC[C@H]1C[C@@H]2CCN1C[C@@H]2CN1CCCCC1)c1ccccc1 | -4.32% |
| CC1CN(c2ncccc2C(=O)Nc2cccc3c2CCCC3)CCN1 (configuration not stated) | 4.65% |
| CN(C)C(=O)CNC(=O)c1ccc2c(-c3nccs3)noc2c1 | 7.19% |
| Cc1cccc(NC(=O)N2CCn3cnc(COCC4CC4)c3C2)c1 | 3.83% |
| CC(=O)N1CCC2(C1)c1ccccc1S(=O)(=O)N2CCC(C)C (configuration not stated) | -9.11% |
| Cc1ccc(C(=O)N2C[C@H]3CN(Cc4csc(C)n4)C[C@H]3C2)cn1 | -143% |
| Cc1nc(CN2C(=O)C[C@@H]3[C@@H]2CCN3S(=O)(=O)C2CC2)cs1 | -124% |
| COCC1CC2(CCN(C(=O)c3ccc(F)cc3C)CC2)CO1 (configuration not stated) | -108% |
| O=C1CC(c2cccs2)Cc2nc(O)c(C(=O)N3CCCC3)cc21 (configuration not stated) | -3.96% |
| Cn1nc(CNC(=O)C2COc3ccccc3O2)cc1C1CC1 (configuration not stated) | 7.52% |
| Cc1cc(OCc2ccc(C(=O)O)s2)ccc1Cl | 12.2% |
| O=C(NC1CCCCC1)c1nnc2ccc(N3CCOCC3)cc2n1 | 5.97% |
| CC(=O)Oc1ccnc(C(F)(F)F)c1C(C)=O | -11.4% |
| O=C(c1cc(-c2cccs2)cs1)N1CCSCC1 | 10.4% |
| O=C(Nc1ccc2c(c1)OCCO2)c1ccc(=O)[nH]n1 | 18.1% |
| Fc1ccc2[nH]c3c(c2c1)CCN1C(c2ccncc2)N2CCC31CC2 (configuration not stated) | 4.67% |
| Cc1nccnc1C1CCN(C2CCCC2O)CC1 (configuration not stated) | -1.35% |
| CCN1CCCC1CNCc1cc2ccccc2[nH]c1=O (configuration not stated) | 1.78% |
| Cc1ccc(=O)n(CC2(O)CCN(Cc3ccoc3)CC2)n1 | -24.2% |
| Cc1nc(CC(=O)N2CCN(C)CC2c2ccccc2)cs1 (configuration not stated) | 3.49% |
| COCCNC(=O)N1CCN(C(C)C(=O)NC2CCCC2)CC1 (configuration not stated) | 1.16% |

| SMILES | cytotoxicity at 10 µM |
| --- | --- |
| CCCC1CCCN(C(=O)CNC(=O)c2ccoc2C)CC1 (configuration not stated) | 4% |
| CNS(=O)(=O)c1cc(C(=O)NC2COc3ccccc3C2)ccc1OC (configuration not stated) | 18.9% |
| Cc1c(NCCO)cccc1OC1CCCC1 | 3.1% |
| CCOC(=O)C1(O)CCN(C(=O)Nc2ccc(CC)cc2)CC1 | -130% |
| Cc1nc2n(n1)CC(Nc1nc(C(F)(F)F)nc3ccccc13)CC2 (configuration not stated) | -0.978% |
| CCN(CC)S(=O)(=O)CC(=O)Nc1ccsc1 | -2.77% |
| COC(=O)[C@@H]1C[C@@H](O)CN1Cc1ccn(-c2ccc(F)cc2)n1 | -5.17% |
| O=C1CCN(C(=O)NCC(c2ccccc2)c2ccccc2)CCN1 | -1.44% |
| CC(C)NC(=O)N1CCC[C@H]1C(=O)NCCCc1cccc(F)c1 | 4.27% |
| CCc1[nH]nc(NC(=O)c2ccc(Cl)cn2)c1C | -9.69% |
| CN1CCN(C(=O)c2cc(C#N)cn2C)c2ccccc2C1 | 5.45% |
| Cc1nc2n(n1)CC(NCc1nc3ccccc3o1)CC2 (configuration not stated) | -0.608% |
| CC(NC(=O)Nc1ccncc1)c1ccc2c(c1)CC(=O)N2 (configuration not stated) | -5.76% |
| CCC(C)NC(=O)c1ccc(CNC(=O)CCC(C)C)cc1 (configuration not stated) | 2.27% |
| NC(=O)CN1CCC(NC2CCCCc3ccccc32)CC1 (configuration not stated) | -7.86% |
| CCC(C)(C)NCc1nc(C(C)(C)NC(=O)OC(C)(C)C)no1 | 2.35% |
| Cc1noc(CN(C)CC2CCN(CCO)CC2)n1 | 5.82% |
| CCCC(C(=O)NC1CCN(S(C)(=O)=O)CC1)c1ccccc1 (configuration not stated) | -1.38% |
| COCCNC(=O)Nc1ccn(-c2cccc(C(F)(F)F)c2)n1 | -1.94% |
| CN(CCOc1ccc(Br)cc1)Cc1cscn1 | 5.25% |
| CS(=O)(=O)CCCSCc1ccc(Br)c(F)c1 | 4.64% |
| COc1ccccc1-c1cc(NC(=O)CC2CCS(=O)(=O)C2)[nH]n1 (configuration not stated) | -113% |
| O=C1N(CC2CC2)C2(CCSCC2)NC12CCCC2 | -150% |

| SMILES | cytotoxicity at 10 µM |
| --- | --- |
| Cc1ccc(CNCc2cccc3cccnc23)c(OC2CCOC2)c1 (configuration not stated) | 1.42% |
| Cc1nc(NC(=O)CCOCC(F)(F)F)ccc1Br | 6.27% |
| CCC1CN(C(=O)c2cnc(-c3ccccc3)s2)CCO1 (configuration not stated) | -2.63% |
| COc1ccc(C(=O)Nc2ccc3c(c2)C(=O)NC3)cc1Br | 3.53% |
| Cc1noc(C)c1CS(=O)(=O)CC(=O)N1c2ccccc2CC1C (configuration not stated) | 3.53% |
| Cc1nc(C2(NCc3c(C)nn(C)c3N3CCOCC3)CCC2)no1 | 4.98% |
| Cc1cc(CS(=O)(=O)NC2CCCCC2)on1 | 2.92% |
| Cc1cccnc1C(NC(=O)CNC(=O)c1ccoc1C)C(C)C (configuration not stated) | 2.45% |
| COc1ccc(C2CCCN2C(=O)c2ccnc(NC3CC3)c2)cc1 (configuration not stated) | 3.07% |
| CC(NCc1ccc(OCc2nccn2C)cc1)c1cccnc1 (configuration not stated) | -4.47% |
| Cc1nn(C)cc1C(=O)N1CCC(CSc2ccccc2)C1 (configuration not stated) | 2.84% |
| CC(C)(CNc1ccc2ccc(F)cc2n1)NS(C)(=O)=O | -7.04% |
| CN(CC(O)C1CC1)C(=O)Nc1ccc(F)c(-n2cccc2)c1 (configuration not stated) | 2.2% |
| CCc1nc(CNc2ccc(F)cc2I)no1 | 3.36% |
| CCN1CCCC1CN(CCN(C)C)S(=O)(=O)c1cccc(C#N)c1 (configuration not stated) | -12.1% |
| CCN1CCC(CC(=O)NCC(O)c2ccc3ccccc3c2)CC1 (configuration not stated) | -5.26% |
| N[C@H]1CCCN(C(=O)c2cnc(COc3ccccc3)nc2O)C1 | 1.67% |
| COc1ccc(-c2cc(C3CC3)c(C#N)c(N)n2)cc1F | -2.84% |
| O=C1CCCN1C1CCCN(CCn2cc(Cl)cn2)C1 (configuration not stated) | -0.626% |
| COc1ccc2ncn(Cc3ncc[nH]3)c(=O)c2c1 | -11% |
| Cc1cccc(C(C(=O)NCCn2cccc2)N(C)C)c1 (configuration not stated) | -9.12% |
| CCn1ncnc1C(C)Nc1cc(C2CCNCC2)nc(C)n1 (configuration not stated) | -6.77% |
| Cc1ccc(-c2noc(C(O)CC(C)C)n2)nn1 (configuration not stated) | -7.72% |

| SMILES | cytotoxicity at 10 µM |
| --- | --- |
| CC(C)(NC(=O)c1coc(COc2cccc(F)c2)n1)C(N)=O | -136% |
| CCOCCC(=O)NCC1COc2c(cccc2OC)C1 (configuration not stated) | -142% |
| CNC(=O)c1nc(CN2CCOC(Cc3ccc(F)cc3)C2)no1 (configuration not stated) | -2.28% |
| CCN(Cc1ccncc1)C(=O)c1cn(CCC2CCCCC2)nn1 | 10.5% |
| Cn1cc(C(=O)N2CC[C@@]3(O)CCN(C(=O)C4CCC4)C[C@H]3C2)cn1 | -140% |
| Cc1cnccc1NCCNC1CCN(CC(C)C)CC1 | -10% |
| CCc1nc(C)c([C@H]2CN(C)C[C@@H]2C(=O)Nc2ccc(OC)nc2)[nH]1 | -3.59% |
| Cc1ccc2nc(CN(C)Cc3[nH]nc4c3CCC4)[nH]c2c1C | 2.74% |
| COc1cc2[nH]c(=O)c(CN3CCCC3C)cc2c(OC)c1OC (configuration not stated) | -7.74% |
| Cc1ccc2nc(CN3CCCCC3CCN3CCOCC3)cn2c1 (configuration not stated) | 3.28% |
| CCc1ncc2c(n1)CN(c1cc(NCCO)nc(N)n1)C2 | -4.49% |
| Cc1ccccc1C(CNc1ncnc2c1CCNCC2)N(C)C (configuration not stated) | 21.5% |
| Cc1cc(CN2CCC(CNC(=O)C3(c4ccccc4)CC3)C2)[nH]n1 (configuration not stated) | -145% |
| Cc1cc2ccccc2n1CCC(=O)N1CCCC(O)(CN(C)C)CC1 (configuration not stated) | -1.88% |
| CS(=O)(=O)N1CCCCC1CCc1ccc(O)cc1 (configuration not stated) | -0.311% |
| Cc1nc(NCCC23CCCN2CCC3)cc(C2CCCNC2)n1 (configuration not stated) | 7.98% |
| CSCCC(=O)NCc1cc2n(n1)CCN(C(=O)N(C)C)C2 | -5.77% |
| CNc1cc(-c2nc(CCN3CCCC3=O)no2)ccn1 | 7.46% |
| CCCc1nc(C(=O)N(C)Cc2cc(CC)no2)cs1 | 6.75% |
| CC(C)Nc1ncc(CN2C[C@@H](CN3CCC(O)CC3)[C@@H](CO)C2)cn1 | 18.5% |
| Cc1ccc(NC2CCN(C(=O)CCc3ccsc3)CC2)nn1 | 4.3% |
| CCOCC(O)CN1CCN(C(=O)c2cc(C)ccc2F)CC1 (configuration not stated) | 5.71% |
| CC(Cn1cccn1)NCc1nc(-c2ccccn2)no1 (configuration not stated) | -5.17% |

| SMILES | cytotoxicity at 10 µM |
| --- | --- |
| COCc1nc(C(=O)NS(=O)(=O)c2ccc(Cl)cc2F)cs1 | 8.13% |
| O=C(c1cccnc1N1CCOCC1)N1CCCC(n2cccn2)C1 (configuration not stated) | 0.985% |
| Cc1ccc(CC(=O)N2CCC(Nc3cccnn3)CC2)s1 | -7.01% |
| Cn1c(NCC(O)c2ccc(F)cc2)c(C#N)c(=O)n(C)c1=O (configuration not stated) | -7.57% |
| Cc1nc(CN(C)C2CCN(CCCc3ccccc3)C2)no1 (configuration not stated) | -16.1% |
| Cc1cnn(CC2CCCN2C(=O)c2c(F)cccc2Cl)c1 (configuration not stated) | -29.1% |
| Cc1cnn(CC2CCCCN2Cc2nccn2CC(F)(F)F)c1 (configuration not stated) | -13.7% |
| Cc1oc(C)c(C(=O)N2CCN(Cc3cscn3)CC2)c1C | -10.6% |
| Cc1csc(CNC(=O)N(C)Cc2ccc3c(c2)OCCO3)n1 | 5.38% |
| CCOc1ccccc1-c1noc(CN2CCN(CCOC)CC2)n1 | -4.9% |
| CCC(O)CN(CC(=O)NC(=O)NC1CC1)c1ccccc1 (configuration not stated) | -2.48% |
| O=C(CSc1ccc(F)cc1)NS(=O)(=O)c1ccc2c(c1)OCCO2 | -29.1% |
| CC(C)(C)c1ncc(C(=O)NCCNC(=O)c2ccccc2)s1 | -8.08% |
| CCc1nc(CN2CCCC(NCc3nnc(C4CC4)o3)C2)no1 (configuration not stated) | -5.73% |
| c1ccc(CN2CC[C@H]3CO[C@H](CNc4ncccn4)[C@H]3C2)cc1 | -5.87% |
| CN1C[C@@H]2CN(Cc3ccsc3)CCC[C@]2(C(=O)O)C1 | -141% |
| Cc1cccnc1N1CC2(CCN(Cc3cccnc3)C2)C1 | -8.13% |
| O=c1c(=CS(=O)(=O)Nc2ccccc2)[nH]c(=O)n2cccc12 | 0.458% |
| O=C(C1CCOCC1)N1C[C@@H]2CC[C@H]1CN(C1Cc3ccccc3C1)C2 | -0.317% |
| CN(C)C(=O)N1C[C@@H]2CC[C@H]1CN(C1Cc3ccccc3C1)C2 | -0.581% |
